Measured values: ChEMBL document CHEMBL1157620, “1-(Aryl)-6-[alkoxyalkyl]-3-azabicyclo[3.1.0]hexanes and 6-(aryl)-6-[alkoxyalkyl]-3-azabicyclo[3.1.0]hexanes: a new series of potent and selective triple reuptake inhibitors” (J Med Chem, 2010)

How the values were obtained:
[1] = target: T1, Sodium-dependent dopamine transporter (Homo sapiens, UniProt Q01959); experiment: Displacement of [3H]WIN-35428 from human recombinant DAT expressed in BacMam virus-transduced cells by scintillation proximity assay; type: cell-based
T1 sequence (Q01959 whole entry): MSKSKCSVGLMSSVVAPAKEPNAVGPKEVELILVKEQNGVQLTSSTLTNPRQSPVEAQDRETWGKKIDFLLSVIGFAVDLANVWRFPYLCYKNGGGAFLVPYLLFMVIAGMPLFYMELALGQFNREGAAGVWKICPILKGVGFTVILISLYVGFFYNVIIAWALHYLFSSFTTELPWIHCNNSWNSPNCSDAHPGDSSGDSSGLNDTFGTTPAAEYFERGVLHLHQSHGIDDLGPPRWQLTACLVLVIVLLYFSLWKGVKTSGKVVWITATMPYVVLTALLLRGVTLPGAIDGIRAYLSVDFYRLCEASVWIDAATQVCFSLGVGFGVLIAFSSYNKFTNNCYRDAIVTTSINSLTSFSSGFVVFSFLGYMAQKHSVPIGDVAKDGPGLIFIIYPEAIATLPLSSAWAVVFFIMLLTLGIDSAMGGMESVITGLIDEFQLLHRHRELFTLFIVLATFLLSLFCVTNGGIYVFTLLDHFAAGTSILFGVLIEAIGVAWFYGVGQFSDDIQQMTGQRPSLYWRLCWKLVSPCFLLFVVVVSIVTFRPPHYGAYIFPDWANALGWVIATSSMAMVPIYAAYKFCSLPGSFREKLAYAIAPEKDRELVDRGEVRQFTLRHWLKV

[2] = target: T2, Sodium-dependent noradrenaline transporter (Homo sapiens, UniProt P23975); experiment: Displacement of [3H]nisoxetine from human recombinant NET expressed in BacMam virus-transduced cells by scintillation proximity assay; type: cell-based
T2 sequence (P23975 whole entry): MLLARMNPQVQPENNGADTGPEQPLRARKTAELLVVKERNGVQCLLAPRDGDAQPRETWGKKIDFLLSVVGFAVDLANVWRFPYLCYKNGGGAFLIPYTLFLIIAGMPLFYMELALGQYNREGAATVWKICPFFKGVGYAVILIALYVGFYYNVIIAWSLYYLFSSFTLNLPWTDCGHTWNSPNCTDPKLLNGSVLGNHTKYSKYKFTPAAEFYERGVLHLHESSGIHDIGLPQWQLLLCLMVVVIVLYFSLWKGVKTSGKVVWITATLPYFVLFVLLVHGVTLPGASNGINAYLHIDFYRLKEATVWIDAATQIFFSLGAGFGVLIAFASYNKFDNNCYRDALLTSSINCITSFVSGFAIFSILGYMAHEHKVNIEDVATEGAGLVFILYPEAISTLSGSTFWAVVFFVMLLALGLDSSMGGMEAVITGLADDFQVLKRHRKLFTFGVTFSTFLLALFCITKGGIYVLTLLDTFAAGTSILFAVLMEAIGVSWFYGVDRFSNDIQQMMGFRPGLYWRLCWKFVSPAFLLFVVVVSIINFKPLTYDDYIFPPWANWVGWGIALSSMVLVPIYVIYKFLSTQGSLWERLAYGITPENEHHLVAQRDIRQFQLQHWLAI
Summary of the method: (§1)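 BacMam-transduced membranes in SPA format. SERT: 1 mg/mL beads, 6 μg/mL membranes, 3 nM [3H]citalopram. NET: 2 mg/mL beads, 40 μg/mL membranes, 10 nM [3H]nisoxetine. Incubated overnight at room temperature; pKi from pIC50 by Cheng-Prusoff.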

[3] = target: T3, Sodium-dependent serotonin transporter (Homo sapiens, UniProt P31645); experiment: Displacement of [3H]citalopram from human recombinant SERT expressed in BacMam virus-transduced cells by scintillation proximity assay; type: cell-based; summary of the method: as §1
T3 sequence (P31645 whole entry): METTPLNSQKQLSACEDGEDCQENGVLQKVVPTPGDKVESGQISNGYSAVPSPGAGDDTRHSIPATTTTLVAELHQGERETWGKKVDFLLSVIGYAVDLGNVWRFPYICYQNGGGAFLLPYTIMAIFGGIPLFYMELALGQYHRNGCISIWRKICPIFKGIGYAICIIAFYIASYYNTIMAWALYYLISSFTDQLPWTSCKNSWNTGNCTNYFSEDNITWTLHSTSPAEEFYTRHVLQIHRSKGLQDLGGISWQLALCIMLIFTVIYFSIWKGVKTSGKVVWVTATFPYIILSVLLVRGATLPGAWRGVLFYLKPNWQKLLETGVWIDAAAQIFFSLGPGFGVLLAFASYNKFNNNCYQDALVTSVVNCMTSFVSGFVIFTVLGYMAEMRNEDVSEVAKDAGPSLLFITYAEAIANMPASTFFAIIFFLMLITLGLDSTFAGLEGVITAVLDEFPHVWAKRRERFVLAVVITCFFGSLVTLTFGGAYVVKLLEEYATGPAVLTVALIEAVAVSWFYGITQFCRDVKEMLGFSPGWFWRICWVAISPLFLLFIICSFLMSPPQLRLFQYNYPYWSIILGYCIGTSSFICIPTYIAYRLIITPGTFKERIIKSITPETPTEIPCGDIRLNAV

[4] = target: Sodium-dependent serotonin transporter (Rattus norvegicus, UniProt P31652); experiment: Displacement of [3H]citalopram from rat cortex SERT by filtration binding assay
Summary of the method: (§2)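 Native brain tissue filtration binding, run as for the recombinant transporters. SERT on rat or mouse cortex (20 and 7 μg protein/well respectively). NET on rat hippocampus (40 μg/well). DAT on rat striatum (20 μg/well).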

Cytochrome P450 1A2 = target: T4, Cytochrome P450 1A2 (Homo sapiens, UniProt P05177); experiment: Inhibition of human CYP1A2 by fluorescence assay; type: ADME
T4 sequence (P05177 whole entry): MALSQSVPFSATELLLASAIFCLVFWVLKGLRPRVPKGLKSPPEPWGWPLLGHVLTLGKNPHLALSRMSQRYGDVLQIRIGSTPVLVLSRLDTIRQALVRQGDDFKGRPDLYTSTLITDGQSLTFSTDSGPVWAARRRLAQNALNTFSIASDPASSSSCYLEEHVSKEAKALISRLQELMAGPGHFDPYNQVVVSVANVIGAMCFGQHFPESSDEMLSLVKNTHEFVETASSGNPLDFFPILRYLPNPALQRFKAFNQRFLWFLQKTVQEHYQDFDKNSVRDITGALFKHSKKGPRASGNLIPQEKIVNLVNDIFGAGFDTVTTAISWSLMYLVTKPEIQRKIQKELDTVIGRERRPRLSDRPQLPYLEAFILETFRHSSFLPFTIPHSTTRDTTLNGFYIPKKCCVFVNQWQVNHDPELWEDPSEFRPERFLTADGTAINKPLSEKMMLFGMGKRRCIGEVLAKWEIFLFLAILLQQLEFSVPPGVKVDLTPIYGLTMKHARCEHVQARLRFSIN
Summary of the method: (§3)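 Recombinant human P450 bactosomes (0.1 mg/mL) in 50 mM phosphate, pH 7.4. Test compound at 0.1-10 μM, preincubated 10 min at 37 °C with fluorogenic substrate: ethoxyresorufin 0.5 μM (1A2), FCA 50 μM (2C9), BMC 10 μM (2C19), MMC 10 μM (2D6).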

Cytochrome P450 2C9 = Cytochrome P450 2C9 (Homo sapiens, UniProt P11712); experiment: Inhibition of human CYP2C9 by fluorescence assay; type: ADME; summary of the method: as §3
Cytochrome P450 2C19 = Cytochrome P450 2C19 (Homo sapiens, UniProt P33261); experiment: Inhibition of human CYP2C19 by fluorescence assay; type: ADME; summary of the method: as §3
Cytochrome P450 2D6 = Cytochrome P450 2D6 (Homo sapiens, UniProt P10635); experiment: Inhibition of human […] by fluorescence assay; type: ADME; summary of the method: as §3
Cytochrome P450 3A4 = Cytochrome P450 3A4 (Homo sapiens, UniProt P08684); experiment: Inhibition of human CYP3A4 by fluorescence assay
Liver microsomes [5] = experiment: Intrinsic clearance in human liver microsomes assessed per gram of protein at 0.5 uM after 30 mins by HPLC-MS/MS analysis; type: ADME, Microsome; conditions: microsomes, 0.5 h, 0.5 µM
Summary of the method: (§4)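 Compound at 0.5 μM with rat or human liver microsomes (0.5 mg protein/mL), 50 mM phosphate, pH 7.4, 37 °C, started with NADPH. Sampled at 0-30 min, acetonitrile quench, HPLC-MS/MS. CLi from first-order elimination constant, scaled assuming 52.5 mg microsomal protein/g.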

Liver microsomes [6] = experiment: Intrinsic clearance in rat liver microsomes assessed per gram of protein at 0.5 uM after 30 mins by HPLC-MS/MS analysis; type: ADME, Microsome; conditions: microsomes, 0.5 h, 0.5 µM; summary of the method: as §4
[7] = Blood clearance in rat; type: ADME, organism-based
[8] = Half life in rat; type: ADME, organism-based; conditions: in vivo
[9] = Volume of distribution in rat; type: ADME, organism-based; conditions: in vivo
[10] = Bioavailability in rat; type: ADME, organism-based; conditions: in vivo
[11] = Ratio of drug level in brain to blood in rat; type: ADME, tissue-based; conditions: read-out: BBR
[12] = Fraction unbound in rat brain; type: ADME, tissue-based; conditions: brain
[13] = target: T3, Sodium-dependent serotonin transporter; experiment: Inhibition of [3H]serotonin reuptake at human SERT expressed in LLCPK cells by scintillation proximity assay; type: cell-based
Summary of the method: (§5)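 Uptake-SPA on stably transfected LLCPK cells in HEPES buffer, pH 7.4. SERT: 25000 cells/well, 1.5 mg/mL beads, 35 nM [3H]serotonin. NET: 50000 cells/well, 1.5 mg/mL beads, 45 nM [3H]noradrenalin. DAT: 75000 cells/well, 2 mg/mL beads, 75 nM [3H]dopamine. Concentrations are those of the substrate addition. 1 h at room temperature; 4-parameter fit.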

[14] = target: T2, Sodium-dependent noradrenaline transporter; experiment: Inhibition of [3H]noradrenalin reuptake at human NET expressed in LLCPK cells by scintillation proximity assay; type: cell-based; summary of the method: as §5
[15] = target: T1, Sodium-dependent dopamine transporter; experiment: Inhibition of [3H]dopamine reuptake at human DAT expressed in LLCPK cells by scintillation proximity assay; type: cell-based; summary of the method: as §5
[16] = target: Alpha-1A adrenergic receptor (Homo sapiens, UniProt P35348); experiment: Inhibition of adrenergic alpha1A receptor
Sequence of Alpha-1A adrenergic receptor (P35348 whole entry): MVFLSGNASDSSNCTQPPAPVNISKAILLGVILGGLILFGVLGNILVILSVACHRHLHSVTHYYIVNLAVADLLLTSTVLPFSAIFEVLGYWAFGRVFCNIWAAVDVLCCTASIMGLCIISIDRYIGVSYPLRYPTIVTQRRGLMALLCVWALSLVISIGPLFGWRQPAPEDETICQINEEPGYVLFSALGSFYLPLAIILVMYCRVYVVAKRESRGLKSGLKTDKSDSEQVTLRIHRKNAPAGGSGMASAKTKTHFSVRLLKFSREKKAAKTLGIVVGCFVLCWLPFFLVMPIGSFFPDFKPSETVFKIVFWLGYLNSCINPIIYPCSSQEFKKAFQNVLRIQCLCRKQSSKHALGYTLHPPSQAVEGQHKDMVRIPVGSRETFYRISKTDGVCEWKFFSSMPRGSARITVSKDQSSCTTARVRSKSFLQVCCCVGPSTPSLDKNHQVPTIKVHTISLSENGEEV

[17] = target: 5-hydroxytryptamine receptor 2A (Homo sapiens, UniProt P28223); experiment: Inhibition of 5HT2A receptor
Histamine H1 receptor = Histamine H1 receptor (Homo sapiens, UniProt P35367); experiment: Inhibition of histamine H1 receptor
[18] = target: Muscarinic acetylcholine receptor M1 (Homo sapiens, UniProt P11229); experiment: Inhibition of muscarinic M1 receptor
[19] = target: Muscarinic acetylcholine receptor M2 (Homo sapiens, UniProt P08172); experiment: Inhibition of muscarinic M2 receptor
[20] = target: Muscarinic acetylcholine receptor M3 (Homo sapiens, UniProt P20309); experiment: Inhibition of muscarinic M3 receptor
[21] = target: Muscarinic acetylcholine receptor M4 (Homo sapiens, UniProt P08173); experiment: Inhibition of muscarinic M4 receptor
[22] = target: Muscarinic acetylcholine receptor M5 (Homo sapiens, UniProt P08912); experiment: Inhibition of muscarinic M5 receptor
Sequence of Muscarinic acetylcholine receptor M5 (P08912 whole entry): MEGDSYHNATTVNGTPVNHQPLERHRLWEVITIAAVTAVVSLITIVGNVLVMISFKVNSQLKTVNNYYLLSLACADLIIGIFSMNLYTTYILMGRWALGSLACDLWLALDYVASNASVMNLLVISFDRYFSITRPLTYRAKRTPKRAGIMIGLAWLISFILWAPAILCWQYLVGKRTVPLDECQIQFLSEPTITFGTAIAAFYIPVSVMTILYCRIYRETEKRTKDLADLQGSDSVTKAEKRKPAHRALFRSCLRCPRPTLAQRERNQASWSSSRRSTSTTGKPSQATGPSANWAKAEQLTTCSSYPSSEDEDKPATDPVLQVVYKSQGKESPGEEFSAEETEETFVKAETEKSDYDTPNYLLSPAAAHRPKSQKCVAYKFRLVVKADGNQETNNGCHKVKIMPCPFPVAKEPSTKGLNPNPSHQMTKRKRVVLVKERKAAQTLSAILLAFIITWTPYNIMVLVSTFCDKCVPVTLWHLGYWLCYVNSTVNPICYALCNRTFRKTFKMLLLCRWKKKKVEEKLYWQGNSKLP

[23] = target: T5, Voltage-gated inwardly rectifying potassium channel KCNH2 (Homo sapiens, UniProt Q12809); experiment: Inhibition of human ERG assessed as blockade of channel current by electrophysiology assay
T5 sequence (Q12809 whole entry): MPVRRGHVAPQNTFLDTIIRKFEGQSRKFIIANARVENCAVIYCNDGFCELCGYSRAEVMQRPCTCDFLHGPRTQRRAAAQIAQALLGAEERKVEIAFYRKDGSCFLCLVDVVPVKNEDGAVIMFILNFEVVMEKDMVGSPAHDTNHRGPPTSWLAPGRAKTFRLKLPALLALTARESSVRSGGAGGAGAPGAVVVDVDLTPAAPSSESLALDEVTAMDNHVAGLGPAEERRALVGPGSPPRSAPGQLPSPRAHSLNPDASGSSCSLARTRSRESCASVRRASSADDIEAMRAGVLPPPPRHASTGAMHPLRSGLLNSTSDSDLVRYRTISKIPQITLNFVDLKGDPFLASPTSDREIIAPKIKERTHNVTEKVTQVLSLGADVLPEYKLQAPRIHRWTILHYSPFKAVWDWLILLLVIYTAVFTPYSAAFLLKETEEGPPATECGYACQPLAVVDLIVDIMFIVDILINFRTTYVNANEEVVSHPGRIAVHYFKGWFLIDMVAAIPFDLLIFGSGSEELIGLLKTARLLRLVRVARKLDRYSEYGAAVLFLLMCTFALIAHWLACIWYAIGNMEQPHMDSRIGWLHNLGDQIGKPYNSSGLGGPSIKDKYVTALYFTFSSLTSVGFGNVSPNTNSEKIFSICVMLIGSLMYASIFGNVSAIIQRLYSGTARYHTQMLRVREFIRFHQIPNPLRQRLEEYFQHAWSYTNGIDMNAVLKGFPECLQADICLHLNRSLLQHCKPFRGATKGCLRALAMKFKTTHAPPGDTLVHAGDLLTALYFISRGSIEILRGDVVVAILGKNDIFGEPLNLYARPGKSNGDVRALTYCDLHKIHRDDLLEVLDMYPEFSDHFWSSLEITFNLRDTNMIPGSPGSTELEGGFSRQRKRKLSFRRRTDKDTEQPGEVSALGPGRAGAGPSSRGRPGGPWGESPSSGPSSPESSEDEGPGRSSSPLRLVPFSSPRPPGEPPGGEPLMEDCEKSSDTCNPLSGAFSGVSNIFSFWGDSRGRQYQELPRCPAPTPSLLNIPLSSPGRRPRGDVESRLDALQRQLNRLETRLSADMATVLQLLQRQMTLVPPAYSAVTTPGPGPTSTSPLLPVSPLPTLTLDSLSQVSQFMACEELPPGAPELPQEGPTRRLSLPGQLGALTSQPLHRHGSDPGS

[24] = target: T5, Voltage-gated inwardly rectifying potassium channel KCNH2; experiment: Displacement of [3H][…] from human ERG by scintillation proximity assay
Summary of the method: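 SPA-format [³H]dofetilide binding to hERG, with bound signal read on a plate imager. The value is reported as a binding pKi.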

Transporter = Transporter (Rattus norvegicus, UniProt Q63380); experiment: Displacement of [N-methyl-3H]nisoxetine from rat hippocampus NET by filtration binding assay; type: tissue-based; summary of the method: as §2
Sequence of Transporter (Q63380 whole entry): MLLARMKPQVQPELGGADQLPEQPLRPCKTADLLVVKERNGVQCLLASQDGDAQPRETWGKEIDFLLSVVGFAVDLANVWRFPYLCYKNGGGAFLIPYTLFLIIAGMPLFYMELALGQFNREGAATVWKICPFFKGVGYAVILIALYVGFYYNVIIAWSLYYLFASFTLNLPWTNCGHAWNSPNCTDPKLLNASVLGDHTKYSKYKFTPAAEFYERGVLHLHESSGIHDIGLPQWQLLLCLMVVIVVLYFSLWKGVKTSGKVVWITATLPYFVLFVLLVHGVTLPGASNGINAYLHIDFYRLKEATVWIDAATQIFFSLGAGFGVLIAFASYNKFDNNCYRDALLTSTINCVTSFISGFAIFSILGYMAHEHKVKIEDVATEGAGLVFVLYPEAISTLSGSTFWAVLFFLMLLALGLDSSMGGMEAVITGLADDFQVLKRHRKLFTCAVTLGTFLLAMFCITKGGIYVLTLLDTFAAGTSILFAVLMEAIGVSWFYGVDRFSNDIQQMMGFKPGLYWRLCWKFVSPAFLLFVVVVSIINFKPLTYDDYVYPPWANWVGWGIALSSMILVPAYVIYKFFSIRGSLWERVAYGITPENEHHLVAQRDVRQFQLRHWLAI

[25] = target: Sodium-dependent dopamine transporter (Rattus norvegicus, UniProt P23977); experiment: Displacement of [N-methyl-3H]WIN-35428 from rat striatum DAT by filtration binding assay; summary of the method: as §2
[26] = target: Sodium-dependent serotonin transporter (Mus musculus, UniProt Q60857); experiment: Displacement of [3H]citalopram from mouse cortex SERT by filtration binding assay; summary of the method: as §2

## CCOC[C@H]1[C@@H]2CNC[C@@]21c1ccc(Cl)c(Cl)c1
[1]
  Ki: 7.94 nM
[2]
  Ki: 0.501 nM
[3]
  Ki: 0.158 nM
[4]
  Ki: 0.676 nM
Cytochrome P450 1A2
  IC50: > 9000 nM
Cytochrome P450 2C9
  IC50: > 9000 nM
Cytochrome P450 2C19
  IC50: > 9000 nM
Cytochrome P450 2D6
  IC50: 4000 nM
Cytochrome P450 3A4
  IC50: > 9000 nM
Liver microsomes [5]
  CL: 1.2 mL/min/g
Liver microsomes [6]
  CL: 1.3 mL/min/g
[7]
  clearance: 18 mL/min/kg
[8]
  half-life: 1.2 h
[9]
  Vd: 1.4 L/kg
[10]
  bioavailability: 61%
[11]
  Kp: 4.6
[12]
  fraction unbound: 0.014
[13]
  IC50: 1.26 nM
[14]
  IC50: 0.158 nM
[15]
  IC50: 5.01 nM
[16]
  Ki: 200 nM
[17]
  Ki: 158 nM
Histamine H1 receptor
  Ki: 1000 nM
[18]
  Ki: 158 nM
[19]
  Ki: 200 nM
[20]
  Ki: 63.1 nM
[21]
  Ki: 251 nM
[22]
  Ki: 100 nM
[23]
  IC50: 4200 nM
[24]
  Ki: 12600 nM
Transporter
  Ki: 0.135 nM
[25]
  Ki: 13.5 nM
[26]
  Ki: 0.851 nM
